In brackets after ≈: the same amount, converted by molar mass.

What all share (type): functional
In one assay the test system is Candida albicans. In words: Antifungal activity against Candida albicans ATCC 10145 after 48 hrs. The following applies: ATCC 10145, 48 h. Summed up:
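Yeast maintained in Sabouraud dextrose broth, 24 h at 25 °C; testing by twofold serial dilution in Sabouraud dextrose broth, pH 7.4, final inoculum 10⁴ CFU/ml. Compounds in dimethylformamide/propyleneglycol (0.5:9.5), diluted in medium from 100 to 0.78 (100, 50, 25, 12.5, 6.25, 3.12, 1.56, 0.78).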

Assay [1] deals with Staphylococcus aureus. Briefly: Antibacterial activity against methicillin-resistant Staphylococcus aureus ATCC 43300 after 24 hrs. The conditions noted are these: ATCC 43300, 24 h. Summed up:
(§1)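 Compounds were dissolved in dimethylformamide/propyleneglycol (0.5:9.5) and serially diluted twofold in Mueller–Hinton broth at pH 7.4, from 100 down to 0.78. Inocula came from 24 h broth cultures grown at 37 °C, with a final inoculum of 10⁵ CFU/ml. Tubes were incubated for 24 h at 37 °C alongside inoculated-broth and solvent controls. The MIC was read as the last tube showing no growth.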

A further assay has as its system Escherichia coli. Briefly: Antibacterial activity against Escherichia coli ATCC 23556 after 24 hrs. The following applies: ATCC 23556, 24 h. Summed up:
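Twofold serial broth dilution in Mueller–Hinton broth, pH 7.4; compounds dissolved in dimethylformamide/propyleneglycol (0.5:9.5), diluted in medium from 100 down to 0.78 (100, 50, 25, 12.5, 6.25, 3.12, 1.56, 0.78). Inoculum 10⁵ CFU/ml from 24 h broth cultures. Incubated 24 h at 37 °C; MIC taken as last tube without growth. Inoculated broth-only tubes as controls.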

The subject of assay [2] is Staphylococcus aureus. In words: Antibacterial activity against Staphylococcus aureus ATCC 25923 after 24 hrs. The following applies: ATCC 25923, 24 h. Summed up:
as §1

Assay [3] has as its system Staphylococcus aureus. Briefly: Antibacterial activity against methicillin-resistant Staphylococcus aureus isolate after 24 hrs. In a few lines: as §1

What is called MIC is the least concentration at which growth counts as inhibited. A high value points to a less susceptible organism. With `O=C(CN1C(=O)S/C(=C\c2sc(Cl)nc2Cl)C1=O)c1ccc(Cl)cc1`, the MIC worked out at 6.25 µg/mL (≈ 14.4 µM) in the assay with Candida albicans; 6.25 µg/mL (≈ 14.4 µM) in the assay on Staphylococcus aureus [1]; 25 µg/mL (≈ 57.6 µM) with Escherichia coli; 6.25 µg/mL (≈ 14.4 µM) against Staphylococcus aureus [2]; 6.25 µg/mL (≈ 14.4 µM) in the assay with Staphylococcus aureus [3].

With `O=C1S/C(=C\c2sc(Cl)nc2Cl)C(=O)N1Cc1ccc(Cl)cc1Cl`, the minimal inhibitory concentration (MIC) against Candida albicans turned out to be 6.25 µg/mL (≈ 14.2 µM); in the assay with Staphylococcus aureus [1], 12.5 µg/mL (≈ 28.4 µM); against Escherichia coli, 25 µg/mL (≈ 56.8 µM); in the assay with Staphylococcus aureus [2] it was 12.5 µg/mL (≈ 28.4 µM); with Staphylococcus aureus [3], 12.5 µg/mL (≈ 28.4 µM).

For `Clc1ccc(COC(Cn2ccnc2)c2ccc(Cl)cc2Cl)c(Cl)c1` (stereo unspecified) [MICONAZOLE], the results for the minimal inhibitory concentration (MIC) with Candida albicans and against Staphylococcus aureus [1] were 25 µg/mL (≈ 60.1 µM) and 6.25 µg/mL (≈ 15 µM), respectively.

With `O=C(CN1C(=O)S/C(=C\c2sc(Cl)nc2Cl)C1=O)c1ccc(Cl)cc1Cl`, the minimum inhibitory concentration (MIC) is 12.5 µg/mL (≈ 26.7 µM) in the assay on Candida albicans; 12.5 µg/mL (≈ 26.7 µM) in the assay on Staphylococcus aureus [1]; 25 µg/mL (≈ 53.4 µM) against Escherichia coli; 12.5 µg/mL (≈ 26.7 µM) in the assay with Staphylococcus aureus [2]; 12.5 µg/mL (≈ 26.7 µM) with Staphylococcus aureus [3].

With `O=C1S/C(=C\c2sc(Cl)nc2Cl)C(=O)N1Cc1ccccc1`, the minimal inhibitory concentration (MIC) stood at 6.25 µg/mL (≈ 16.8 µM) in the assay with Candida albicans; 6.25 µg/mL (≈ 16.8 µM) in the assay with Staphylococcus aureus [1]; 25 µg/mL (≈ 67.3 µM) with Escherichia coli; 12.5 µg/mL (≈ 33.7 µM) against Staphylococcus aureus [2]; 12.5 µg/mL (≈ 33.7 µM) against Staphylococcus aureus [3].

For the molecule `O=C(CN1C(=O)S/C(=C/c2sc(Cl)nc2Cl)C1=O)c1ccc(Cl)cc1`, the MIC amounted to 6.25 µg/mL (≈ 14.4 µM) in the assay on Candida albicans; 12.5 µg/mL (≈ 28.8 µM) in the assay on Staphylococcus aureus [1]; 50 µg/mL (≈ 115 µM) against Escherichia coli; 12.5 µg/mL (≈ 28.8 µM) in the assay with Staphylococcus aureus [2]; 6.25 µg/mL (≈ 14.4 µM) in the assay with Staphylococcus aureus [3].

`O=C(CN1C(=O)S/C(=C\c2sc(Cl)nc2Cl)C1=O)c1ccccc1`: the MIC against Candida albicans was found to be 12.5 µg/mL (≈ 31.3 µM); in the assay with Staphylococcus aureus [1], 6.25 µg/mL (≈ 15.7 µM); in the assay on Escherichia coli, 25 µg/mL (≈ 62.6 µM); in the assay with Staphylococcus aureus [2], 6.25 µg/mL (≈ 15.7 µM); in the assay on Staphylococcus aureus [3], 6.25 µg/mL (≈ 15.7 µM).

As for `O=C1S/C(=C\c2sc(Cl)nc2Cl)C(=O)N1Cc1ccc([N+](=O)[O-])cc1`, the minimum inhibitory concentration (MIC) in the assay on Candida albicans came out at 12.5 µg/mL (≈ 30 µM); against Staphylococcus aureus [1], 6.25 µg/mL (≈ 15 µM); against Escherichia coli it was 25 µg/mL (≈ 60.1 µM); in the assay with Staphylococcus aureus [2], 6.25 µg/mL (≈ 15 µM); in the assay with Staphylococcus aureus [3], 12.5 µg/mL (≈ 30 µM).

As for `O=C1S/C(=C\c2sc(Cl)nc2Cl)C(=O)N1Cc1ccc(Cl)cc1`, the minimum inhibitory concentration (MIC) in the assay on Candida albicans came to 6.25 µg/mL (≈ 15.4 µM); in the assay with Staphylococcus aureus [1], 6.25 µg/mL (≈ 15.4 µM); in the assay with Escherichia coli, 25 µg/mL (≈ 61.6 µM); with Staphylococcus aureus [2], 6.25 µg/mL (≈ 15.4 µM); in the assay on Staphylococcus aureus [3], 6.25 µg/mL (≈ 15.4 µM).

Take `O=C(CN1C(=O)S/C(=C\c2sc(Cl)nc2Cl)C1=O)c1ccc(F)cc1`: the minimal inhibitory concentration (MIC) came out at 12.5 µg/mL (≈ 30 µM) with Candida albicans; 6.25 µg/mL (≈ 15 µM) with Staphylococcus aureus [1]; 6.25 µg/mL (≈ 15 µM) in the assay with Escherichia coli; 6.25 µg/mL (≈ 15 µM) with Staphylococcus aureus [2]; 6.25 µg/mL (≈ 15 µM) against Staphylococcus aureus [3].

As to `CC1(C)S[C@@H]2[C@H](NC(=O)[C@H](N)c3ccccc3)C(=O)N2[C@H]1C(=O)O` [AMPICILLIN], the MIC in the assay on Staphylococcus aureus [1] came to 1.56 µg/mL (≈ 4.46 µM); in the assay with Escherichia coli, 25 µg/mL (≈ 71.5 µM); with Staphylococcus aureus [2], 6.25 µg/mL (≈ 17.9 µM); with Staphylococcus aureus [3], 1.56 µg/mL (≈ 4.46 µM).

Turning to `O=C1S/C(=C\c2sc(Cl)nc2Cl)C(=O)N1Cc1ccc(Br)cc1`, the MIC against Candida albicans worked out at 6.25 µg/mL (≈ 13.9 µM); against Staphylococcus aureus [1] it was 12.5 µg/mL (≈ 27.8 µM); with Escherichia coli, 25 µg/mL (≈ 55.5 µM); in the assay on Staphylococcus aureus [2], 6.25 µg/mL (≈ 13.9 µM); with Staphylococcus aureus [3], 6.25 µg/mL (≈ 13.9 µM).

For the molecule `O=C(CN1C(=O)S/C(=C\c2sc(Cl)nc2Cl)C1=O)c1ccc(Br)cc1`, the minimal inhibitory concentration (MIC) in the assay on Candida albicans came to 6.25 µg/mL (≈ 13.1 µM); against Staphylococcus aureus [1], 6.25 µg/mL (≈ 13.1 µM); in the assay with Escherichia coli, 6.25 µg/mL (≈ 13.1 µM); in the assay with Staphylococcus aureus [2] it was 12.5 µg/mL (≈ 26.1 µM); against Staphylococcus aureus [3] it was 12.5 µg/mL (≈ 26.1 µM).

On to `O=C(CN1C(=O)S/C(=C/c2sc(Cl)nc2Cl)C1=O)c1ccc(Cl)cc1Cl`, for which the MIC was 12.5 µg/mL (≈ 26.7 µM) against Candida albicans; 12.5 µg/mL (≈ 26.7 µM) in the assay with Staphylococcus aureus [1]; 25 µg/mL (≈ 53.4 µM) against Escherichia coli; 12.5 µg/mL (≈ 26.7 µM) in the assay with Staphylococcus aureus [2]; 12.5 µg/mL (≈ 26.7 µM) in the assay with Staphylococcus aureus [3].

As for `O=C1S/C(=C\c2sc(Cl)nc2Cl)C(=O)N1Cc1ccc(F)cc1`, the MIC against Candida albicans stood at 12.5 µg/mL (≈ 32.1 µM); against Staphylococcus aureus [1] it was 6.25 µg/mL (≈ 16.1 µM); in the assay on Escherichia coli, 25 µg/mL (≈ 64.2 µM); against Staphylococcus aureus [2], 6.25 µg/mL (≈ 16.1 µM); with Staphylococcus aureus [3], 6.25 µg/mL (≈ 16.1 µM).

Take `O=C(CN1C(=O)S/C(=C\c2sc(Cl)nc2Cl)C1=O)c1ccc([N+](=O)[O-])cc1`: the minimum inhibitory concentration (MIC) was found to be 6.25 µg/mL (≈ 14.1 µM) with Candida albicans; 12.5 µg/mL (≈ 28.1 µM) with Staphylococcus aureus [1]; 25 µg/mL (≈ 56.3 µM) in the assay on Escherichia coli; 12.5 µg/mL (≈ 28.1 µM) against Staphylococcus aureus [2]; 12.5 µg/mL (≈ 28.1 µM) with Staphylococcus aureus [3].

These data come from ChEMBL document CHEMBL1143753, “Synthesis and antimicrobial activity of some new thiazolyl thiazolidine-2,4-dione derivatives” (2007).
